Screens from PubChem BioAssay.
rCAG binder – binders of r(CAG) RNA repeats, primary screen, biochemical, fluorescence. r(CAG) RNA repeat, TO-PRO-1 dye displacement fluorescence. inhibition, % at 3 µM. AID 651821, 2012. actives 1.3% (n = 370,000);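 active = inhibition above the plate cutoff, the mean of all test compounds on that plate plus 3 SD, cut at about 35% in these data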;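 also: higher means more dye released from RNA so lower well fluorescence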
ATG4B inhibitor – ATG4B protease inhibitors, primary screen, biochemical, fluorescence, uHTS; Cysteine protease ATG4B (Homo sapiens), Q9Y4P1; ATG4B cleavage of LC3-PLA2, NBD-HPC fluorescence, 1 h; inhibition, % at 8.33 µM; actives 0.51% (n = 340,000); AID 504462, 2011; in the data active = inhibition above about 40%
CSN deneddyl inh – inhibitors of CSN-mediated cullin deneddylation, primary screen, biochemical, fluorescence polarization, uHTS. Purified CSN, SCF-Nedd8-OG deneddylation. COP9 signalosome complex subunit 5 (Homo sapiens), Q92905. inhibition, % at 12.5 µM. actives 0.38% (n = 360,000);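 active = pattern-corrected inhibition above about 35%, with an unprinted fluorescence ratio check between 0.5 and 1.5, limit read from the data, passing the limit was not always enough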
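Assay system: Purified human Csn5 enzyme expressed in HEK293T cells | Amount: Enzyme 0.24 nM | Measured by: Fluorescence polarization readout | Medium: Tris/NaCl/DTT buffer, pH 7.5 | Compound dosing: One concentration, 12.5 µM, 0.25% DMSO | Times: 90 min incubation of compound, enzyme and substrate at room temperature | Control set: no-enzyme wells high, enzyme-with-substrate wells low | Read-out: % inhibition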
MBD2 DNA inh – inhibitors of MBD2 binding to methylated DNA, primary screen, biochemical, TR-FRET, DNA-binding domain, human | Methyl-CpG-binding domain protein 2 (Homo sapiens), Q9UBB5 | MBD2 binding to methylated oligonucleotide | inhibition, % at 4.4 µM | actives 0.31% (n = 370,000) | AID 686964, 2013; in the data active = inhibition above about 13%
Target sequence (Q9UBB5 whole entry, looked up, the tested form may be a part): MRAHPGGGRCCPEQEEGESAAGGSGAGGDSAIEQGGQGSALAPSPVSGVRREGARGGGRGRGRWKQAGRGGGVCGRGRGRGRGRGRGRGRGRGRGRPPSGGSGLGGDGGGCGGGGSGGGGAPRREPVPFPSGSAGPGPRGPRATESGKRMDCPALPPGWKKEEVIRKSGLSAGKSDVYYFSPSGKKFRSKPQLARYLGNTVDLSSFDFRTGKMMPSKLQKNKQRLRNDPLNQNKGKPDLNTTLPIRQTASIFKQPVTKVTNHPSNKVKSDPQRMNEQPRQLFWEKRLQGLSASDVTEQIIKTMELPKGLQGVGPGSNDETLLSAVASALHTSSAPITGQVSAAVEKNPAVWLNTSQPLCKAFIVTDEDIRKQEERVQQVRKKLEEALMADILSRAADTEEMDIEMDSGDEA
LEDGF integ inh – blockers of LEDGF/p75-dependent integrase strand transfer – biochemical, TR-FRET, high throughput, primary screen | actives 0.64% (n = 370,000) | TR-FRET IN-LEDGF/p75 DNA integration, Eu/Cy5 | HIV-1 integrase (with human LEDGF/p75) | AID 743269, 2014 | inhibition, % at 3.7 µM;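 active = inhibition above the screen-wide mean plus 3 SD, cut at about 13% in these data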;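 also: signal is the Cy5 over europium emission ratio at 671 and 618 nm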
UHRF1 binding – UHRF1 methylated DNA binding inhibitors, primary screen, counter-screen for MBD2 inhibitor project, biochemical, TR-FRET, human UHRF1, single concentration. E3 ubiquitin-protein ligase UHRF1 (Homo sapiens), Q96T88. UHRF1 binding to methylated oligo. AID 687016, 2013. inhibition, % at 4.4 µM. actives 0.75% (n = 370,000); in the data active = inhibition above about 21%;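 also: UHRF1 SRA domain binding a hemimethylated CpG hairpin DNA probe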
rCAG binder conf – small molecules binding CAG repeat RNA – biochemical, fluorescence, confirmation. shares compounds with rCAG binder. r(CAG) RNA repeat, TO-PRO-1 dye displacement fluorescence. inhibition, % at 3 µM. actives 70% (n = 4,300). AID 652065, 2013;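 active = inhibition above a per-plate cutoff, the mean inhibition of sample wells plus 3 SD, cut at about 35% in these data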;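 also: loss of TO-PRO-1 fluorescence as compound displaces dye from 1x1 AA loop RNA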
dCAG dye counter – displacement of TO-PRO-1 from CAG DNA duplex, counter-screen for rCAG RNA repeat binder project, biochemical, fluorescence, TO-PRO-1 dye, d(CAG) DNA oligo | d(CAG) DNA oligo TO-PRO-1 dye displacement | actives 94% (n = 4,300) | shares compounds with rCAG binder | inhibition, % at 3 µM;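 active = inhibition above its plate's cutoff, the mean test-well inhibition plus 3 SD, cut at about 4.8% in these data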;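 also: hits displace the dye from DNA and so lower well fluorescence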
dCAG dye DR – inhibitors of DNA CAG/GTC TO-PRO-1 complex, dose response, counter-screen for rCAG RNA repeat binder project, biochemical, fluorescence, TO-PRO-1 dye | shares compounds with rCAG binder | DNA CAG/GTC duplex TO-PRO-1 dye displacement fluorescence | IC50, µM | actives 20% (n = 250) | AID 686960, 2013; in the data active = IC50 below about 10 µM
A number is an active result; – = inactive; · = no result given. In the library only some 3.1% were active in any assay of this set; here they are far more common.

SMILES	rCAG binder	ATG4B inhibitor	CSN deneddyl inh	MBD2 DNA inh	LEDGF integ inh	UHRF1 binding	rCAG binder conf	dCAG dye counter	others
O=C1CC(=O)N(C2CCCCC2)C(=O)N1c1ccccc1S(=O)(=O)Oc1ccccc1	58.8	·	–	–	–	–	–	8.0
O=C(N/N=C/c1ccc(F)cc1)c1cc(-c2ccc3c(c2)OCO3)n[nH]1	–	–	–	–	–	–	·	·
Cc1ccc(C)c(OCc2cc(C(=O)N3CCOCC3)no2)c1	–	–	–	–	–	–	·	·
Cc1cc(-c2nnc(SCC(=O)Nc3nc(-c4ccc(Cl)cc4)cs3)o2)no1	46	–	–	–	–	–	–	5.8
CC1(C(=O)NS(=O)(=O)c2ccc(C#N)cc2)CCN1C(=O)c1cccc2ccccc12 (stereo unspecified)	–	·	–	–	–	–	·	·
COc1ccc2c(c1)c(=O)oc1cc(OC(C(=O)O)c3ccccc3)ccc12 (stereo unspecified)	52	–	–	–	–	–	41	10
O=C(COC(=O)c1cc(-c2ccco2)nc2ccccc12)NCc1ccccc1	38	–	–	–	–	–	–	–
O=C(CN1C(=O)S/C(=C\c2cccs2)C1=O)Nc1ccc(C(=O)O)c(O)c1	67	–	–	–	–	–	40	10
O=C(O)CSc1nc2sc3c(c2c(=O)n1Cc1ccccc1)CCCCC3	53	–	–	–	–	–	54	17
CCCc1cc(=O)oc2cc(C)cc(OCC(=O)NC(Cc3ccc(Cl)cc3)C(=O)O)c12 (stereo unspecified)	45.5	–	–	–	–	–	47.2	10.4	dCAG dye DR=–
COC(=O)c1cccc(OCC(C)CN2CCC(C(O)(c3ccccc3)c3ccccc3)CC2)c1 (stereo unspecified)	–	·	·	–	–	–	·	·
COc1cccc(C(=O)N2CCC(Oc3cccnc3)CC2)c1	–	·	·	–	–	–	·	·
CC1(C)CC(=O)C2=C(C1)OC1=C(C(=O)CC(C)(C)C1)C2c1cc([N+](=O)[O-])cc([N+](=O)[O-])c1O	52.6	–	–	–	–	–	64.1	24.2
COC(=O)c1c(NS(=O)(=O)Cc2ccccc2)sc2c1CCCC2	48	–	–	–	–	–	47	16
O=C(O)Cn1c(=O)c2c3c(sc2n(Cc2ccc(Cl)cc2Cl)c1=O)CCCC3	44	–	–	–	–	–	58	19
CCN(CC)S(=O)(=O)c1cccc(C(=O)N/N=C/c2ccc(O)c(O)c2O)c1	53	–	–	–	–	–	55	24
Cc1ccc2nc(-c3cccc(Br)c3)c(Cc3cccc(F)c3)n2c1	–	·	·	–	–	–	·	·
O=c1c2c(n3nnnc3n1Cc1ccc(Cl)cc1)-c1ccccc1CC21CCCC1	–	·	·	–	–	–	·	·
N#C/C(=N\Nc1ccc(S(=O)(=O)N2CCCCCC2)cc1)C(N)=S	45	–	–	–	–	–	44	14
Clc1cccc(Cc2c(-c3ccccc3)nc3ccc(Br)cn23)c1	46	·	–	–	–	–	38	9.2
Cc1cc(/C=C2\SC(=S)NC2=O)c(C)n1C1CC1	35.9	–	–	–	–	–	–	7.1
CCOC(=O)[C@]12CCCCC/C=C\1N(Cc1ccc(OC)cc1)C(=O)[C@H]2CC(=O)N1CCSCC1	–	·	·	–	–	–	·	·
CCn1nc(C(=O)NNC(=O)c2ccc(OC(F)F)cc2)c2ccccc2c1=O	–	–	–	–	–	–	·	·
CC1(C(=O)NS(=O)(=O)c2ccccc2)CCN1C(=O)c1ccccc1CCc1ccccc1 (stereo unspecified)	40	·	–	–	–	–	–	6.5
Cc1nc(CSc2nsc(/C=C/N(C)C)c2C#N)cs1	57	–	45	–	–	–	–	13
SMILES	rCAG binder	ATG4B inhibitor	CSN deneddyl inh	MBD2 DNA inh	LEDGF integ inh	UHRF1 binding	rCAG binder conf	dCAG dye counter	others
Cc1ccccc1NC(=O)Cn1nnc(-c2ccncc2)n1	–	·	·	–	–	–	·	·
CCCCCCC(=O)Nc1nc(C)c(-c2csc(Nc3cc(Cl)ccc3C)n2)s1	39	–	–	–	–	–	–	11
COC(=O)C1CN(Cc2cn(Cc3ccc(OC)cc3)nn2)CCS(=O)(=O)N1Cc1ccc(F)cc1 (stereo unspecified)	–	·	·	–	–	–	·	·
COc1ccc2c(c1)CCc1sc(NC(=O)c3ccco3)nc1-2	·	–	–	·	·	·	·	·
O=C(CSc1nnc(COc2ccccc2)n1Cc1ccco1)Nc1ccc(OCc2ccccc2)cc1	–	·	·	–	–	–	·	·
CCOc1ccc(-c2cccc(NS(=O)(=O)c3ccccc3[N+](=O)[O-])c2)nn1	34.7	–	–	–	–	–	–	8.5
COc1ccc(/C=C2\SC(=S)N(CCCCCC(=O)Nc3cc(C)on3)C2=O)cc1OC	–	–	–	–	–	–	·	·
COc1ccc(OC)c(CN2C(=O)CCCCC2(C)c2nnnn2C2CCCC2)c1 (stereo unspecified)	–	·	·	–	–	–	·	·
NS(=O)(=O)c1ccc(-c2ccc(/C=N/Nc3ccc(C(=O)O)cc3)o2)cc1	–	–	–	–	–	–	·	·
COC(=O)CNC(=O)[C@H](Cc1ccccc1)NC1(C(=O)NCCc2c[nH]c3ccccc23)CCCCC1	·	·	·	–	–	–	·	·
O=C(CSc1cccc[n+]1[O-])Nc1cc2c(cc1Cl)C(=O)c1ccccc1C2=O	–	–	–	–	–	–	·	·
